Experimental data reported in ChEMBL document CHEMBL1155469, “Peptide nucleic acids conjugated to short basic peptides show improved pharmacokinetics and antisense activity in adipose tissue” (J Med Chem, 2010).
Blank lines part the entries; values can stand above or below the molecule they belong to. Active and inactive are the calls of the source. The rule behind the calls is not given here.

Assays:
[1] = tested on: BCL1; assay: Inhibition of PTEN expression in mouse BCL1 cells after 62 hrs by Western blotting; type: functional, cell-based; conditions: BCL1, 62 h
Method in brief: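 BCL1 cells were grown in DMEM with 10% FBS at 37 °C, 5% CO2. Compound was delivered to 2×10^6 cells by electroporation (200 V, 1000 uF, 13 ohms), and cells were harvested 62 h later. Western blot of RIPA lysates used rabbit anti-PTEN and anti-CD40 (1:1000) with HRP secondary and ECL detection. PTEN was normalized to CD40. n=3, mean ± SD.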

[2] = tested on: Mus musculus; assay: Toxicity in Balb/C mouse assessed as change in body weight at 10 to 40 mg/kg, ip administered thrice a week for 2 weeks measured 48 hrs after last dose; type: organism-based; design: dose 10-40 mg/kg, route intraperitoneal; conditions: in vivo
Method in brief: (§1)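 Male Balb/c mice, 6–8 wk, n=4/group, received compound i.p. in PBS (10 ul/g) 3x/wk for 2 wk. Body weight was monitored throughout. At 48 h after the last dose, mice were anesthetized with isoflurane and bled by cardiac puncture. Serum AST, ALT, BUN, bilirubin, glucose and triglycerides were compared with the saline group. ALT rise below 2x normal was counted as absent.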

[3] = tested on: Mus musculus; assay: Toxicity in Balb/C mouse assessed as change in serum AST levels at 10 to 40 mg/kg, ip administered thrice a week for 2 weeks measured 48 hrs after last dose; type: organism-based; design: dose 10-40 mg/kg, route intraperitoneal; conditions: in vivo; method in brief: as §1
[4] = tested on: Mus musculus; assay: Toxicity in Balb/C mouse assessed as change in serum ALT levels at 10 to 40 mg/kg, ip administered thrice a week for 2 weeks measured 48 hrs after last dose; type: organism-based; design: dose 10-40 mg/kg, route intraperitoneal; conditions: in vivo; method in brief: as §1
[5] = tested on: Mus musculus; assay: Toxicity in Balb/C mouse assessed as change in blood urea nitrogen levels at 10 to 40 mg/kg, ip administered thrice a week for 2 weeks measured 48 hrs after last dose; type: organism-based; design: dose 10-40 mg/kg, route intraperitoneal; conditions: in vivo; method in brief: as §1
[6] = tested on: Mus musculus; assay: Toxicity in Balb/C mouse assessed as change in serum bilirubin levels at 10 to 40 mg/kg, ip administered thrice a week for 2 weeks measured 48 hrs after last dose; type: organism-based; design: dose 10-40 mg/kg, route intraperitoneal; conditions: in vivo; method in brief: as §1
[7] = tested on: Mus musculus; assay: Toxicity in Balb/C mouse assessed as change in serum glucose levels at 10 to 40 mg/kg, ip administered thrice a week for 2 weeks measured 48 hrs after last dose; type: organism-based; design: dose 10-40 mg/kg, route intraperitoneal; conditions: in vivo; method in brief: as §1
[8] = tested on: Mus musculus; assay: Toxicity in Balb/C mouse assessed as change in serum triglyceride levels at 10 to 40 mg/kg, ip administered thrice a week for 2 weeks measured 48 hrs after last dose; type: organism-based; design: dose 10-40 mg/kg, route intraperitoneal; conditions: in vivo; method in brief: as §1
[9] = tested on: Mus musculus; assay: Toxicity in Balb/C mouse assessed as increase in spleen weight at 40 mg/kg, ip administered thrice a week for 2 weeks measured 48 hrs after last dose; type: organism-based; design: dose 40 mg/kg, route intraperitoneal; conditions: in vivo
Method in brief: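 Male Balb/c mice, 6–8 wk, n=4/group, were dosed i.p. in PBS 3x/wk for 2 wk at 40 mg/kg. They were killed by cervical dislocation 48 h after the last dose. Spleen weight was taken at necropsy and compared with the saline-treated group.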

[10] = tested on: Mus musculus; assay: Inhibition of PTEN expression in Balb/C mouse liver at 10 to 40 mg/kg, ip administered thrice a week for 2 weeks measured 48 hrs after last dose by Western blot analysis; type: functional, organism-based
Method in brief: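 Male Balb/c mice, 6–8 wk, n=4/group, dosed i.p. in PBS 3x/wk for 2 wk and killed 48 h after the last dose. Tissue was homogenized in RIPA buffer with protease inhibitors, and protein was measured by Lowry assay. Lysates were run on 10% PAGE and blotted to PVDF. Blots were probed with rabbit anti-PTEN (1:1000) and HRP anti-rabbit (1:2500), with ECL detection.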

[11] = tested on: Mus musculus; assay: Inhibition of PTEN expression in Balb/C mouse white adipose tissue assessed as reduction of full length transcript at 10 to 40 mg/kg, ip administered thrice a week for 2 weeks measured 48 hrs after last dose […]; type: functional, organism-based
[12] = tested on: Mus musculus; assay: Inhibition of PTEN expression in Balb/C mouse white adipose tissue assessed as upregulation of isoform lacking exon at 10 to 40 mg/kg, ip administered thrice a week for 2 weeks measured 48 hrs after last dose […]; type: functional, organism-based
[13] = tested on: Mus musculus; assay: Inhibition of PTEN expression in Balb/C mouse kidney at 10 to 40 mg/kg, ip administered thrice a week for 2 weeks measured 48 hrs after last dose

IC50 [1]: 2400 nM
SMILES: Cc1cn(CC(=O)N(CCNC(=O)CN(CCNC(=O)CN(CCNC(=O)CN(CCNC(=O)CN(CCN)C(=O)Cn2cnc3c(N)ncnc32)C(=O)Cn2cnc3c(=O)[nH]c(N)nc32)C(=O)Cn2cc(C)c(=O)[nH]c2=O)C(=O)Cn2cc(C)c(=O)[nH]c2=O)CC(=O)NCCN(CC(=O)NCCN(CC(=O)NCCN(CC(=O)NCCN(CC(=O)NCCN(CC(=O)NCCN(CC(=O)NCCN(CC(=O)NCCN(CC(=O)NCCN(CC(=O)NCCN(CC(=O)N[C@@H](CCCCN)C(N)=O)C(=O)Cn2cnc3c(N)ncnc32)C(=O)Cn2cnc3c(=O)[nH]c(N)nc32)C(=O)Cn2cnc3c(N)ncnc32)C(=O)Cn2cnc3c(=O)[nH]c(N)nc32)C(=O)Cn2cnc3c(N)ncnc32)C(=O)Cn2cc(C)c(=O)[nH]c2=O)C(=O)Cn2ccc(N)nc2=O)C(=O)Cn2ccc(N)nc2=O)C(=O)Cn2cnc3c(N)ncnc32)C(=O)Cn2ccc(N)nc2=O)c(=O)[nH]c1=O

IC50 [1]: 3000 nM
SMILES: Cc1cn(CC(=O)N(CCN)CC(=O)NCCN(CC(=O)NCCN(CC(=O)NCCN(CC(=O)NCCN(CC(=O)NCCN(CC(=O)NCCN(CC(=O)NCCN(CC(=O)NCCN(CC(=O)NCCN(CC(=O)NCCN(CC(=O)NCCN(CC(=O)NCCN(CC(=O)NCCN(CC(=O)NCCN(CC(=O)N[C@@H](CCCCN)C(N)=O)C(=O)Cn2cnc3c(=O)[nH]c(N)nc32)C(=O)Cn2cnc3c(N)ncnc32)C(=O)Cn2cnc3c(N)ncnc32)C(=O)Cn2cnc3c(N)ncnc32)C(=O)Cn2cnc3c(=O)[nH]c(N)nc32)C(=O)Cn2cnc3c(N)ncnc32)C(=O)Cn2cnc3c(=O)[nH]c(N)nc32)C(=O)Cn2cnc3c(N)ncnc32)C(=O)Cn2cc(C)c(=O)[nH]c2=O)C(=O)Cn2ccc(N)nc2=O)C(=O)Cn2ccc(N)nc2=O)C(=O)Cn2cnc3c(N)ncnc32)C(=O)Cn2ccc(N)nc2=O)C(=O)Cn2cc(C)c(=O)[nH]c2=O)c(=O)[nH]c1=O

IC50 [1]: 3200 nM
SMILES: Cc1cn(CC(=O)N(CCNC(=O)CN(CCNC(=O)CN(CCNC(=O)CN(CCNC(=O)CN(CCNC(=O)CN(CCNC(=O)CN(CCN)C(=O)Cn2cnc3c(N)ncnc32)C(=O)Cn2cc(C)c(=O)[nH]c2=O)C(=O)Cn2cnc3c(N)ncnc32)C(=O)Cn2cnc3c(=O)[nH]c(N)nc32)C(=O)Cn2cc(C)c(=O)[nH]c2=O)C(=O)Cn2cc(C)c(=O)[nH]c2=O)CC(=O)NCCN(CC(=O)NCCN(CC(=O)NCCN(CC(=O)NCCN(CC(=O)NCCN(CC(=O)NCCN(CC(=O)NCCN(CC(=O)NCCN(CC(=O)N[C@@H](CCCCN)C(N)=O)C(=O)Cn2cnc3c(N)ncnc32)C(=O)Cn2cnc3c(=O)[nH]c(N)nc32)C(=O)Cn2cnc3c(N)ncnc32)C(=O)Cn2cc(C)c(=O)[nH]c2=O)C(=O)Cn2ccc(N)nc2=O)C(=O)Cn2ccc(N)nc2=O)C(=O)Cn2cnc3c(N)ncnc32)C(=O)Cn2ccc(N)nc2=O)c(=O)[nH]c1=O

Second part, the molecule before the results:

SMILES: Cc1cn(CC(=O)N(CCNC(=O)CN(CCN)C(=O)Cn2ccc(N)nc2=O)CC(=O)NCCN(CC(=O)NCCN(CC(=O)NCCN(CC(=O)NCCN(CC(=O)NCCN(CC(=O)NCCN(CC(=O)NCCN(CC(=O)NCCN(CC(=O)NCCN(CC(=O)NCCN(CC(=O)NCCN(CC(=O)NCCN(CC(=O)NCCN(CC(=O)N[C@@H](CCCCN)C(N)=O)C(=O)Cn2cnc3c(N)ncnc32)C(=O)Cn2ccc(N)nc2=O)C(=O)Cn2cnc3c(N)ncnc32)C(=O)Cn2cc(C)c(=O)[nH]c2=O)C(=O)Cn2ccc(N)nc2=O)C(=O)Cn2cc(C)c(=O)[nH]c2=O)C(=O)Cn2cnc3c(N)ncnc32)C(=O)Cn2ccc(N)nc2=O)C(=O)Cn2cnc3c(N)ncnc32)C(=O)Cn2ccc(N)nc2=O)C(=O)Cn2cnc3c(=O)[nH]c(N)nc32)C(=O)Cn2cnc3c(N)ncnc32)C(=O)Cn2ccc(N)nc2=O)c(=O)[nH]c1=O
IC50 [1]: 1000 nM

SMILES: Cc1cn(CC(=O)N(CCNC(=O)CN(CCNC(=O)CN(CCNC(=O)CN(CCNC(=O)CN(CCNC(=O)CN(CCNC(=O)CN(CCNC(=O)CN(CCNC(=O)CN(CCNC(=O)CN(CCNC(=O)CN(CCNC(=O)CN(CCNC(=O)[C@H](CCCCN)N(CCNC(=O)[C@H](CCCCN)NC(=O)[C@H](CCCCN)NC(=O)[C@H](CCCCN)NC(=O)[C@H](CCCCN)NC(=O)[C@H](CCCCN)NC(=O)[C@H](CCCCN)NC(=O)[C@H](CCCCN)NC(=O)[C@@H](N)CCCCN)C(=O)Cn2cc(C)c(=O)[nH]c2=O)C(=O)Cn2ccc(N)nc2=O)C(=O)Cn2cc(C)c(=O)[nH]c2=O)C(=O)Cn2cnc3c(N)ncnc32)C(=O)Cn2cnc3c(N)ncnc32)C(=O)Cn2ccc(N)nc2=O)C(=O)Cn2ccc(N)nc2=O)C(=O)Cn2cnc3c(N)ncnc32)C(=O)Cn2ccc(N)nc2=O)C(=O)Cn2cnc3c(N)ncnc32)C(=O)Cn2cc(C)c(=O)[nH]c2=O)C(=O)Cn2ccc(N)nc2=O)CC(=O)NCCN(CC(=O)NCCN(CC(=O)NCCN(CC(=O)N[C@@H](CCCCN)C(N)=O)C(=O)Cn2cnc3c(N)ncnc32)C(=O)Cn2cnc3c(=O)[nH]c(N)nc32)C(=O)Cn2ccc(N)nc2=O)c(=O)[nH]c1=O
Activity [2]: Non-toxic | Activity [3]: Non-toxic | Activity [4]: Non-toxic | Activity [5]: Non-toxic | Activity [6]: Non-toxic | Activity [7]: Non-toxic | Activity [8]: Non-toxic | Activity [9]: 145% | inhibition [10]: inactive | Activity [11]: inactive | Activity [12]: inactive | inhibition [13]: inactive

SMILES: COCCO[C@@H]1[C@H](OP(=O)(S)OC[C@H]2O[C@@H](n3cc(C)c(=O)[nH]c3=O)C[C@@H]2OP(=O)(S)OC[C@H]2O[C@@H](n3cnc4c(N)ncnc43)[C@H](OCCOC)[C@@H]2OP(=O)(S)OC[C@H]2O[C@@H](n3cnc4c(=O)[nH]c(N)nc43)[C@H](OCCOC)[C@@H]2OP(=O)(S)OC[C@H]2O[C@@H](n3cnc4c(N)ncnc43)[C@H](OCCOC)[C@@H]2OP(=O)(S)OC[C@H]2O[C@@H](n3cnc4c(=O)[nH]c(N)nc43)[C@H](OCCOC)[C@@H]2OP(=O)(S)OC[C@H]2O[C@@H](n3cnc4c(N)ncnc43)[C@H](OCCOC)[C@@H]2OP(=O)(S)OC[C@H]2O[C@@H](n3cnc4c(N)ncnc43)[C@H](OCCOC)[C@@H]2OP(=O)(S)OC[C@H]2O[C@@H](n3cnc4c(N)ncnc43)[C@H](OCCOC)[C@@H]2OP(=O)(S)OC[C@H]2O[C@@H](n3cnc4c(=O)[nH]c(N)nc43)[C@H](OCCOC)[C@@H]2O)[C@@H](COP(=O)(S)O[C@H]2[C@@H](OCCOC)[C@H](n3ccc(N)nc3=O)O[C@@H]2COP(=O)(S)O[C@H]2[C@@H](OCCOC)[C@H](n3cnc4c(N)ncnc43)O[C@@H]2COP(=O)(S)O[C@H]2[C@@H](OCCOC)[C@H](n3ccc(N)nc3=O)O[C@@H]2COP(=O)(S)O[C@H]2C[C@H](n3cc(C)c(=O)[nH]c3=O)O[C@@H]2COP(=O)(S)O[C@H]2C[C@H](n3cc(C)c(=O)[nH]c3=O)O[C@@H]2COP(=O)(S)O[C@H]2C[C@H](n3cc(C)c(=O)[nH]c3=O)O[C@@H]2COP(=O)(S)O[C@H]2[C@@H](OCCOC)[C@H](n3cnc4c(=O)[nH]c(N)nc43)O[C@@H]2COP(=O)(S)O[C@H]2[C@@H](OCCOC)[C@H](n3cnc4c(N)ncnc43)O[C@@H]2COP(=O)(S)O[C@H]2C[C@H](n3cc(C)c(=O)[nH]c3=O)O[C@@H]2COP(=O)(S)O[C@H]2[C@@H](OCCOC)[C@H](n3cnc4c(N)ncnc43)O[C@@H]2CO)O[C@H]1n1ccc(N)nc1=O (some centres not stated)
IC50 [1]: 2200 nM
